# Legend:
# [1] = system: Human immunodeficiency virus 1; assay: (§1) Effective concentration required to achieve 50% protection of MT-4 cells against the cytopathic effect of HIV-1.; format: functional, organism-based; details: Human immunodeficiency virus 1, MT4
# In short: (§2)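 MT-4 cells infected with HIV-1 and incubated with a range of compound concentrations. Viable cells were counted 5 days post-infection by MTT staining. IC50 is the concentration protecting 50% of cells from virus-induced cytopathic effect. Values are means over n assays, where n varies per compound.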
# [2] = system: Human immunodeficiency virus 1; assay: as §1; format: functional, organism-based, MT4; in short: as §2
# MT4 [3] = assay: Effective concentration of compound required to achieve 50% protection of MT-4 cells against the cytopathic effect of HIV-1 number of experiments = 6; format: functional, cell-based; details: Homo sapiens; in short: as §2
# MT4 [4] = assay: Effective concentration of compound required to achieve 50% protection of MT-4 cells against the cytopathic effect of HIV-1 number of experiments = 8; format: functional, cell-based; details: Homo sapiens; in short: as §2
# MT4 [5] = assay: Effective concentration of compound required to achieve 50% protection of MT-4 cells against the cytopathic effect of HIV-1 number of experiments = 4; format: functional, cell-based; details: Homo sapiens; in short: as §2
# MT4 [6] = assay: Effective concentration of compound required to achieve 50% protection of MT-4 cells against the cytopathic effect of HIV-1 number of experiments = 53; format: functional, cell-based; details: Homo sapiens; in short: as §2
# MT4 [7] = assay: Effective concentration of compound required to achieve 50% protection of MT-4 cells against the cytopathic effect of HIV-1 number of experiments = 20; format: functional, cell-based; details: Homo sapiens; in short: as §2
# MT4 [8] = assay: Effective concentration of compound required to achieve 50% protection of MT-4 cells against the cytopathic effect of HIV-1 number of experiments = 24; format: functional, cell-based; details: Homo sapiens; in short: as §2
# [9] = Human immunodeficiency virus 1, MT4
IC50 [1] [µM],Compound,further results
> 250,CC1Cn2c(O)nc3cccc(c32)CN1 (stereo not drawn),
0.026,C=C(C)CN1Cc2cccc3nc(S)n(c23)C[C@H]1C,
> 10,CC(C)=CCN1Cc2cccc3nc(O)n(c23)C[C@@H]1C(C)C,
> 250,Oc1nc2cccc3c2n1CC(c1ccccc1)NC3 (stereo not drawn),
> 10,C=C(C)CN1Cc2cccc3nc(O)n(c23)CC1c1ccccc1 (stereo not drawn),
,CCCC1CNCc2cccc3nc(O)n1c23 (stereo not drawn),"IC50 [2, 9]: > 250 µM"
73.3,CCCN1Cc2cccc3[nH]c(=O)n(c23)C(C(C)C)C1 (stereo not drawn),
> 83,CCCN1CCn2c(=O)[nH]c3cccc(c32)C1C (stereo not drawn),
,CCCN1Cc2cccc3nc(O)n(c23)CC1=O,"IC50 [2, 9]: > 250 µM"
> 2,CC(C)=CCN1CCn2c(S)nc3cc(Cl)c4c(c32)C1CC4 (stereo not drawn),
0.48,CC(C)=CCN1[C@H](C)Cn2c(=S)[nH]c3cc(Cl)cc(c32)[C@H]1C,
> 250,CCCN1Cc2cccc3nc(O)n(c23)C(c2ccccc2)C1 (stereo not drawn),
,CCCC1Cn2c(O)nc3cccc(c32)CN1 (stereo not drawn),"IC50 [2, 9]: > 250 µM"
,C[C@@H]1CN(CC2CC2)Cc2cc(Cl)cc3[nH]c(=S)n1c23,IC50 (MT4 [3]): 2.18 µM
> 2,CC(C)=CCN1CCn2c(S)nc3cc(Cl)cc(c32)C1CC(C)C (stereo not drawn),
> 10,CC(C)=CCN1Cc2cc(Cl)cc3nc(O)n(c23)C[C@@H]1C(C)C,
> 2,CC(C)=CCN1CCn2c(O)nc3cc(Cl)cc(c32)C1CC(C)C (stereo not drawn),
> 250,CC1(C)Cn2c(O)nc3cccc(c32)CN1,
> 10,CC(C)=CCN1[C@@H](C)Cn2c(S)nc3cc(Cl)cc(c32)[C@@H]1C,
3.76,C/C=C1/CC2Cn3c(S)nc4cc(Cl)cc(c43)CN2C1 (stereo not drawn),
> 10,C=C1CC2Cn3c(S)nc4cc(Cl)cc(c43)CN2C1 (stereo not drawn),
,CC(C)C1CNCc2cccc3nc(O)n1c23 (stereo not drawn),"IC50 [2, 9]: > 250 µM"
,CC(C)=CCN1Cc2cccc3nc(O)n(c23)C[C@H]1C,IC50 (MT4 [4]): 3.32 µM
0.23,CC(C)=CCN1[C@H](C)Cn2c(=O)[nH]c3cc(Cl)cc(c32)[C@H]1C,
,C[C@@H]1Cn2c(O)nc3cc(Cl)cc(c32)CN1,"IC50 [2, 9]: > 250 µM"

IC50 [1] [µM],Compound,further results
,S=c1[nH]c2cccc3c2n1-c1ccccc1N(CC1CC1)C3,"IC50 [2, 9]: > 10 µM"
> 250,C=C(C)CN1Cc2cccc3nc(O)n(c23)C(c2ccccc2)C1 (stereo not drawn),
,C=C(C)CN1Cc2cccc3[nH]c(=O)n(c23)CC1CC (stereo not drawn),IC50 (MT4 [5]): > 50 µM
,CC(C)[C@H]1Cn2c(O)nc3cccc(c32)CN1,"IC50 [2, 9]: > 250 µM"
> 250,CC(C)C1Cn2c(O)nc3cccc(c32)CN1 (stereo not drawn),
,CC(C)=CCN1Cc2cc(Cl)cc3[nH]c(=O)n(c23)C[C@H]1C,"IC50 [2, 9]: 0.18 µM"
,CCCC1CN(CCC)Cc2cccc3[nH]c(=O)n1c23 (stereo not drawn),"IC50 [2, 9]: > 180 µM"
0.023,CC(C)=CCN1CCn2c(=S)[nH]c3cc(Cl)cc(c32)C1C (stereo not drawn),
,C=C(C)CN1Cc2cccc3[nH]c(=O)n(c23)C(CCC)C1 (stereo not drawn),"IC50 [2, 9]: 48.1 µM"
56.7,CC(C)=CCN1Cc2cccc3nc(O)n(c23)C(C)C1C (stereo not drawn),
0.16,CC(C)=CCN1CCn2c(=O)[nH]c3cc(Cl)cc(c32)C1C (stereo not drawn),
23.1,C=C(C)CN1Cc2cccc3[nH]c(=O)n(c23)CC1(C)C,
> 250,CC1NCCn2c(O)nc3cccc1c32 (stereo not drawn),
> 250,O=C1Nc2ccccc2-n2c(S)nc3cccc1c32,
> 50,CCCN1Cc2cc(Cl)cc3[nH]c(=S)n(c23)C(=O)C1C (stereo not drawn),
> 10,CC(C)=CCN1Cc2cc(Cl)cc3nc(S)n(c23)C[C@H]1C(C)C,
,C=C(C)CN1Cc2cccc3nc(O)n(c23)CC1CCC (stereo not drawn),"IC50 [2, 9]: > 10 µM"
0.06,C[C@@H]1Cn2c(S)nc3cccc(c32)CN1CC1CC1,
,CC(C)=CCN1Cc2cc(Cl)cc3nc(S)n(c23)C[C@H]1C,IC50 (MT4 [6]): 0.043 µM
,CCCN1C(=O)c2cccc3nc(O)n(c23)CC1C (stereo not drawn),IC50 (MT4 [5]): > 250 µM
> 250,Oc1nc2cccc3c2n1C(c1ccccc1)CNC3 (stereo not drawn),
,CC(C)=CCN1Cc2c(Cl)ccc3nc(S)n(c23)C[C@H]1C,IC50 (MT4 [7]): 0.005 µM
> 2,CC(C)=CCN1CCn2c(S)nc3cccc(c32)C1c1ccccc1 (stereo not drawn),
1.15,CC(C)=CCN1C(C)Cn2c(=S)[nH]c3cccc(c32)C1C (stereo not drawn),IC50 (MT4 [4]): 0.042 µM
> 10,C=C(C)CN1Cc2cccc3nc(O)n(c23)C[C@@H]1C(C)C,

IC50 [1] [µM],Compound,further results
,Oc1nc2cccc3c2n1CC1CCCCN1C3 (stereo not drawn),IC50 (MT4 [4]): > 250 µM
> 10,CC(C)=CCN1Cc2cccc3nc(S)n(c23)C[C@@H]1C(C)C,
0.034,C[C@@H]1Cn2c(S)nc3cc(Cl)cc(c32)CN1CC1CC1,
> 5,CC(C)=CCN1[C@@H](C)Cn2c(=O)[nH]c3cc(Cl)cc(c32)[C@@H]1C,
> 250,CCC1Cn2c(O)nc3cccc(c32)CN1 (stereo not drawn),
> 2,S=c1[nH]c2cc(Cl)cc3c2n1CCN1CCCCC31 (stereo not drawn),
,O=C1CCC2c3cc(Cl)cc4nc(S)n(c34)CCN12 (stereo not drawn),"IC50 [2, 9]: > 250 µM"
0.67,C=C(C)CN1Cc2cc(Cl)cc3[nH]c(=S)n(c23)[C@@H](C)C1,
> 250,CC1CNCc2cccc3nc(O)n1c23 (stereo not drawn),
,CC(C)=CCN1CCn2c(=S)[nH]c3ccc(Cl)c(c32)C1,"IC50 [2, 9]: 0.046 µM"
,CC(C)=CCN1CCn2c(=O)[nH]c3ccc(Cl)c(c32)C1C (stereo not drawn),"IC50 [2, 9]: 0.145 µM"
> 10,CC(C)[C@H]1Cn2c(O)nc3cc(Cl)cc(c32)CN1,
2.43,CCCN1CCn2c(=S)[nH]c3cccc(c32)C1C (stereo not drawn),
,C=C(C)CN1Cc2cccc3[nH]c(=O)n(c23)CC1C (stereo not drawn),IC50 (MT4 [8]): 34.7 µM
0.078,CC(C)=CCN1CCn2c(=S)[nH]c3cccc(c32)C1C (stereo not drawn),
14.3,CC(C)=CCN1Cc2cccc3[nH]c(=S)n(c23)C(C)C1C (stereo not drawn),"IC50 [2, 9]: 2.22 µM"
,CC(C)=CCN1CCn2c(=S)[nH]c3ccc(Cl)c(c32)C1C (stereo not drawn),"IC50 [2, 9]: 0.012 µM"
32.1,C=C(C)CN1Cc2cccc3[nH]c(=O)n(c23)C(C)C1 (stereo not drawn),
13.4,CC1C(C)n2c(S)nc3cccc(c32)CN1CC1CC1 (stereo not drawn),
,CC(C)=CCN1CCn2c(=O)[nH]c3cccc(c32)C1C (stereo not drawn),"IC50 [2, 9]: 12.1 µM"
0.16,CC(C)=CCN1CCn2c(=S)[nH]c3cc(Cl)cc(c32)C1,
,C=C(C)CN1Cc2cccc3[nH]c(=O)n(c23)C(C(C)C)C1 (stereo not drawn),"IC50 [2, 9]: 12.6 µM"
,CC(C)=CCN1CC(C)n2c(S)nc3cccc(c32)C1C (stereo in doubt; 1bg),IC50 ([2]; mt4): 25.8 µM
,CC(C)=CCN1CC(C)n2c(S)nc3cccc(c32)C1C (stereo in doubt; 1bh),IC50 ([2]; mt4): > 10 µM

Compound,IC50 [1] [µM],further results
Sc1nc2cc(Cl)cc3c2n1CCN1CCCC31 (stereo not drawn),> 2,
Oc1nc2cccc3c2n1CC1CCCN1C3 (stereo not drawn),> 250,

# Reference: ChEMBL document CHEMBL1128252, “Synthesis and anti-HIV-1 activity of 4,5,6,7-tetrahydro-5-methylimidazo [4,5,1-jk][1,4]benzodiazepin-2(1H)-one (TIBO) derivatives. 3” (J Med Chem, 1995)
